Laboratory results: ChEMBL document CHEMBL3870323, “Sulfonamide chalcones: Synthesis and in vitro exploration for therapeutic potential against Brugia malayi” (Eur J Med Chem, 2016)
Calls of active or inactive are those of the source. No cut-off for these calls is given here.

Key:
[1] = Cytotoxicity against human PBMC after 48 hrs by trypan blue exclusion assay; type: toxicity, cell-based; conditions: PBMC (peripheral blood mononuclear cells), read-out: LD50
Summary of the method: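 Human PBMCs came from healthy donors' venous blood by histopaque-1077 density separation. Cells were washed in RPMI 1640 with 2 mM L-glutamine and resuspended in RPMI with 10% FBS at 1x10^5 cells/ml. Trypan blue exclusion followed the procedure adapted from the microfilarial motility assay. LD50 was taken as the dose giving 50% cytotoxicity.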

[2] = Antifilarial activity against Brugia malayi microfilariae isolated from peritoneal cavity of infected Meriones unguiculatus assessed as loss of motility incubated for 48 hrs by microscopy; type: functional
Summary of the method: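 Jird peritoneal Mf cleaned of exudate cells by 1 h adherence at 37°C. Exposed to compound over 1–100 µM final with shaking at 37°C, 30 min, 150 rpm in 0.9% saline. Washed, plated at 100 Mf per well in RPMI, triplicate wells, then 48 h at 37°C in 5% CO2. Vehicle control 1% DMSO. Loss of motility read by microscopy; experiment repeated three times; IC50 calculated.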

[3] = Antifilarial activity against Brugia malayi microfilariae isolated from peritoneal cavity of infected Meriones unguiculatus assessed as loss of motility at 500 uM incubated for 48 hrs by microscopy; type: functional
Summary of the method: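 Jird peritoneal Mf washed in RPMI 1640 with gentamycin, penicillin and streptomycin, then held 1 h at 37°C on dishes to remove exudate cells. About 300 Mf in 0.9% saline exposed to compound with shaking at 37°C, 30 min, 150 rpm. 100 Mf per well, in triplicate, then 48 h at 37°C in 5% CO2 in RPMI. Stocks were 2 mM in DMSO; vehicle control 1% DMSO. Motility scored by microscopy; mean ± SEM % loss of motility.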

[4] = test system: Brugia malayi; experiment: Induction of apoptosis in Brugia malayi microfilariae isolated from peritoneal cavity of infected Meriones unguiculatus after 48 hrs by acridine orange/ethidium bromide dual staining based epifluorescence microscopy; type: functional
Summary of the method: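 Mf, control or treated for 48 h, washed and resuspended in cold PBS. Dye mix of 100 µg/mL AO and 100 µg/mL EB in PBS added. Viewed by epifluorescence microscopy with 480/30 nm excitation; green nuclei scored as live, orange/red as apoptotic or dead. Staurosporine was the positive control and untreated Mf the negative control.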

SMILES	CC50 at 48 h [1] [µM]	IC50 [2] [µM]	Activity [3] [%]	Activity [4]
COc1ccc(/C=C/C(=O)c2ccc(NS(C)(=O)=O)cc2)cc1	194	60	100	Active
Cc1ccc(S(=O)(=O)Nc2ccc(C(=O)/C=C/c3ccc(C(C)C)cc3)cc2)cc1	50	20	100	Active
Cc1ccc(S(=O)(=O)Nc2ccc(C(=O)/C=C/c3cccc(Br)c3)cc2)cc1	80	15	100	Active
Cc1ccc(S(=O)(=O)Nc2ccc(C(=O)/C=C/c3ccccc3)cc2)cc1	335	9.7	100	Active
Cc1ccc(S(=O)(=O)Nc2ccc(C(=O)/C=C/c3ccc(Cl)cc3)cc2)cc1			1.58	
O=C(/C=C/c1ccc([N+](=O)[O-])cc1)c1ccc(NS(=O)(=O)c2ccccc2)cc1			100	Active
Cc1ccc(S(=O)(=O)Nc2ccc(C(=O)/C=C/c3ccc(Br)cc3)cc2)cc1	220	4.6	100	Active
Cc1ccc(S(=O)(=O)Nc2ccc(C(=O)/C=C/c3ccccc3Br)cc2)cc1			3.04	
CS(=O)(=O)Nc1ccc(C(=O)/C=C/c2ccc([N+](=O)[O-])cc2)cc1	188	4.4	100	Active
Cc1ccc(S(=O)(=O)Nc2ccc(C(=O)/C=C/c3ccc(-c4ccccc4)cc3)cc2)cc1			6.24	
Cc1ccc(/C=C/C(=O)c2ccc(NS(=O)(=O)c3ccccc3)cc2)cc1			6.34	
O=C(/C=C/c1ccc(Br)s1)c1ccc(NS(=O)(=O)c2ccccc2)cc1			9	
O=C(/C=C/c1ccccc1Br)c1ccc(NS(=O)(=O)c2ccccc2)cc1			13.4	
O=C(/C=C/c1ccc(Cl)cc1)c1ccc(NS(=O)(=O)c2ccccc2)cc1	177	17	100	Active
O=C(/C=C/c1ccccc1Cl)c1ccc(NS(=O)(=O)c2ccccc2)cc1			33.3	
Cc1ccc(/C=C/C(=O)c2ccc(NS(=O)(=O)c3ccc(C)cc3)cc2)cc1	140	8.2	100	Active
Cc1ccc(S(=O)(=O)Nc2ccc(C(=O)/C=C/c3ccccc3Cl)cc2)cc1			4.1	
CN(C)c1ccc(/C=C/C(=O)c2ccc(NS(=O)(=O)c3ccccc3)cc2)cc1			3.75	
O=C(/C=C/c1ccc(F)cc1)c1ccc(NS(=O)(=O)c2ccccc2)cc1	217	4.5	100	Active
CS(=O)(=O)Nc1ccc(C(=O)/C=C/c2ccccc2)cc1	134	32	100	Active
O=C(/C=C/c1ccc(Br)cc1)c1ccc(NS(=O)(=O)c2ccccc2)cc1	265	70	100	Active
O=C(/C=C/c1ccccc1)c1ccc(NS(=O)(=O)c2ccccc2)cc1			4.52	
O=C(/C=C/c1ccc(O)cc1)c1ccc(NS(=O)(=O)c2ccccc2)cc1			5.2	
O=C(/C=C/c1ccco1)c1ccc(NS(=O)(=O)c2ccccc2)cc1			8.11	
COc1ccc(/C=C/C(=O)c2ccc(NS(=O)(=O)c3ccc(C)cc3)cc2)cc1			82.7	
COc1ccc(/C=C/C(=O)c2ccc(NS(=O)(=O)c3ccccc3)cc2)cc1			1.81	
Cc1ccc(S(=O)(=O)Nc2ccc(C(=O)/C=C/c3ccc(O)cc3)cc2)cc1	270	82	100	Active
